Assay results as given in article PMC7032195 (Asian Journal of Pharmaceutical Sciences, 2018).
Like-named read-outs stand apart in the source and are kept apart here.

Columns and labels:
[1] = Pharmacokinetics after intravenous injection in rats; assay type: in vivo, Sprague-Dawley rats; details: i.v., 10 mg/kg
Summary of the method: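 Male Sprague-Dawley rats (~200 g), n = 3, received ethanol solutions or co-loaded mPEG-PDLA micelles i.v. at 10 mg/kg. Orbital plexus blood was drawn into heparin tubes at 0.083–12 h. Plasma was separated at 5000 rpm for 10 min and stored at −20 °C. Carbamazepine was the internal standard, with methyl tert-butyl ether extraction. UV detection was at 228 or 306 nm. Parameters are mean ± SD.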

MCF-7 cells = assay: MTT assay of DTX, RES and their combinations at different mass ratios; assay type: cell-based; details: Homo sapiens
Summary of the method: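 MCF-7 cells seeded at 6000 cells/well 12 h before dosing, then exposed to each test compound alone (0–50.0 or 0–100.0 µg/ml) or as 1:1 combinations (2.5+2.5 to 50+50 µg/ml); DMEM vehicle control. After two days, OD read at 490 nm. Six replicate wells per condition, at least three independent repeats. Combination index calculated for 2:1, 1:1 and 1:2 mass ratios.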

[2] = MCF7, read-out: IC50 in MCF-7 cells

## CC(=O)O[C@@]12CO[C@@H]1C[C@H](O)[C@@]1(C)C(=O)[C@H](O)C3=C(C)[C@@H](OC(=O)[C@H](O)[C@@H](NC(=O)OC(C)(C)C)c4ccccc4)C[C@@](O)([C@@H](OC(=O)c4ccccc4)[C@H]21)C3(C)C [DTX, docetaxel]
[1]; analyte DTX
  V: 3.79 ± 0.83 L/kg
MCF-7 cells; MCF7, read-out: IC50 (µg/ml) DTX
  IC50: 10.4 ± 0.43 µg/mL
MCF-7 cells; [2]
  IC50: 10.4 µg/mL

## Oc1ccc(/C=C/c2cc(O)cc(O)c2)cc1 [RES, resveratrol]
[1]; analyte RES
  V: 3.45 ± 2.93 L/kg
MCF-7 cells; MCF7, read-out: IC50 (µg/ml) RES
  IC50: 23 ± 0.54 µg/mL
MCF-7 cells; [2]
  IC50: 23 µg/mL
